Assay results from different studies.
Lines come from different studies, so protocols differ. pIC50: −log10 of the molar value.
Effect on: cell growth or viability

Structure (SMILES) | cell line | test | conditions | quantity | result
CC1=C(O)C(=O)C=C2C1=CC=C1[C@@]2(C)CC[C@@]2(C)[C@@H]3C[C@](C)(C(=O)OCCCCCCCO)CC[C@]3(C)CC[C@]12C | AGS | MTT | 48 h | pIC50 | 6.39
COc1ccc(Br)cc1/C=C/C(=O)c1ccc(NC(C)=O)cc1 | MEF | MTT | 72 h | pIC50 | 6.00
O=C1NC(=NCc2cccs2)S/C1=C\c1ccc2ncccc2c1 | EKVX | – | – | pIC50 | < 5.00
Cn1nnc2c(C(=O)N3CCCC3)ncn2c1=O | U-87 MG | resazurin | 7 days | pIC50 | 4.77
C#CCSc1nc(Sc2nnnn2-c2ccccc2)c2nnn(Cc3ccc(OC)cc3)c2n1 | Raji | MTS | 6 days | pIC50 | 5.48
CCN1CCN(c2ccc(Nc3cc(N(C)C(=O)Nc4c(Cl)c(OC)cc(OC)c4Cl)ncn3)cc2)CC1 | JMSU-1 | ATP luminescence | 96 h | pIC50 | 7.59
COc1c(C)c(OC)c2c(c1C)OC(c1ccccc1)CC2=O (stereo not drawn) | KKU-M213 | SRB | 72 h | pIC50 | < 4.30
CC1=C(O)C(=O)C=C2C1=CC=C1[C@@]2(C)CC[C@@]2(C)[C@@H]3C[C@](C)(C(=O)OCCCn4ccc5ccccc54)CC[C@]3(C)CC[C@]12C | AGS | MTT | 48 h | pIC50 | 5.68
COc1ccc(/C=C/C(=O)c2cc(Br)ccc(=O)c2O)cc1 | MEF | MTT | 72 h | pIC50 | 5.22
COc1cccc2c1C(=O)c1c(O)c3c(c(O)c1C2=O)C[C@@](O)(C(=O)CO)C[C@@H]3O[C@H]1C[C@H](N)[C@H](O)[C@H](C)O1 | ChaGo-K-1 | MTT | 48 h | IC50 | 0.65 µg/mL
CCN1C(=O)N(c2c(F)c(OC)cc(OC)c2F)Cc2cnc3[nH]c(CN4CCOCC4)cc3c21 | JMSU-1 | ATP luminescence | 96 h | pIC50 | 8.06
CCCCCCCCCCCC(=O)Oc1c(C)c(O)c(C(=O)/C=C/c2ccccc2)c(OC)c1C | KKU-M213 | SRB | 72 h | pIC50 | < 4.30
CCSC(=O)c1ncn2c(=O)n(C)nnc12 | U-87 MG | resazurin | 7 days | pIC50 | 4.19
CC1=C(O)C(=O)C=C2C1=CC=C1[C@@]2(C)CC[C@@]2(C)[C@@H]3C[C@](C)(C(=O)OCCCCCCCCO)CC[C@]3(C)CC[C@]12C | AGS | MTT | 48 h | pIC50 | 6.38
Cc1cnc(NC2CCOCC2)nc1-n1cnc(C(=O)NC(CN)c2cc(F)cc(Cl)c2)c1 (stereo not drawn) | JVM13 | MTS | – | pIC50 | 5.57
CC1=C(O)C(=O)C=C2C1=CC=C1[C@@]2(C)CC[C@@]2(C)[C@@H]3C[C@](C)(C(=O)OCCCCO)CC[C@]3(C)CC[C@]12C | AGS | MTT | 48 h | pIC50 | 6.46
COc1ccc(C2=N[C@@H](c3ccc(Cl)cc3)[C@@H](c3ccc(Cl)cc3)N2C(=O)N2CCNC(=O)C2)c(OC(C)C)c1 | DU-4475 | MTS | 48 h | pIC50 | 5.40
CC1=C(O)C(=O)C=C2C1=CC=C1[C@@]2(C)CC[C@@]2(C)[C@@H]3C[C@](C)(C(=O)OCCCCCCO)CC[C@]3(C)CC[C@]12C | AGS | MTT | 48 h | pIC50 | 6.44
Cc1cccc(-n2ncc(Br)c(Br)c2=O)c1 | PC-9 | resazurin | 96 h | pIC50 | 6.07
COCCCOC(=O)[C@]1(C)CC[C@]2(C)CC[C@]3(C)C4=CC=C5C(=CC(=O)C(O)=C5C)[C@]4(C)CC[C@@]3(C)[C@@H]2C1 | AGS | MTT | 48 h | pIC50 | 6.41
C=CC(=O)Nc1cc(Nc2nccc(-c3cn(C4CC4)c4ccccc34)n2)c(OC)cc1N(C)CCN(C)C | PC-9 | ATP luminescence | 72 h | pIC50 | 8.39
